High-throughput results from PubChem BioAssay.
PLC-gamma1 inh = PLC-gamma1 enzyme inhibitors, primary screen, biochemical, fluorescence, purified enzyme | fluorogenic substrate | AID 720700, 2013 | 1-phosphatidylinositol 4,5-bisphosphate phosphodiesterase gamma-1 (Homo sapiens), P19174 | 0.84% of 370,000 active | inhibition, % at 12.2 µM
Tn6 DDE FP = inhibitors of Tn6 peptide binding to fibrin DD(E), primary screen, biochemical, fluorescence polarization, human fibrin, Tn6 probe. Fibrinogen beta chain (Homo sapiens), P02675. Fibrin DD(E) TRITC-Tn6 fluorescence polarization displacement. inhibition, % at 8.3 µM. 0.21% of 370,000 active. AID 720509, 2013;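 active = inhibition above a per-campaign cutoff: mean of compounds within control limits plus 3 SD, cut at about 15% in these data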;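 also: 0% = median of all compound wells on the plate and 100% = blocking peptide control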
DDE Tn7 FP inh = inhibitors of Tn7 peptide binding to fibrin DD(E), primary screen, biochemical, fluorescence polarization, human fibrin, Tn7 probe; 0.13% of 370,000 active; AID 720508, 2013; Fibrinogen beta chain (Homo sapiens), P02675; FP displacement of FITC-Tn7 peptide from fibrin DD(E); 0% = median of compound wells per plate; inhibition, % at 8.3 µM;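 active = inhibition above the mean of compounds falling within the control limits plus 3 SD of them, cut at about 14% in these data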;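 also: 0% = plate median of compound wells and 100% = 10 µM Aha-Tn7 peptide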
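Also added: labelled Tn7 tracer, 0.1 µM; Assay system: human fibrin DD(E) protein; Amount: 2 µM fibrin DD(E); Schedule: 10 min compound pre-incubation, 3 h probe incubation at room temperature; Repeats: one replicate per compound; Read-out basis: percent inhibition; Measured by: fluorescence polarization of the labelled Tn7 tracer.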
proKLK7 act = proKLK7 zymogen activators, primary screen, biochemical, fluorescence intensity; Kallikrein-7 (Homo sapiens), P49862; purified proKLK7, EDANS-DABCYL substrate fluorescence; 100% is mature enzyme control, 0% vehicle; activation, % at 7 µM; 0.9% of 370,000 active; AID 652039, 2013;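 active = activation above the mean of all tested compounds plus 3 SD, computed per campaign excluding outliers beyond control limits, cut at about 13% in these data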
PLC-beta3 inh = human PLC-beta3 inhibitors, primary screen, biochemical, fluorescence. inhibition, % at 12.2 µM. 0.18% of 370,000 active. 1-phosphatidylinositol 4,5-bisphosphate phosphodiesterase beta-3 (Homo sapiens), Q01970. AID 720704, 2013. Purified PLC-beta3, fluorogenic substrate; in the data active = inhibition above about 11%;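 also: 0% = median of compound wells on plate and 100% = full blocker control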
CendR NRP1 mod = modulators of CendR peptide binding to NRP-1, primary screen, biochemical, fluorescence polarization, uHTS; FAM-RPARPAR peptide binding to NRP-1; 0.85% of 360,000 active; inhibition, % at 25 µM;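 active = inhibition or corrected inhibition above about 18%, plus a signal ratio from 0.5 to 1.5, limit read from the data, passing the limit was not always enough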
PLCgamma1 ctr = PLC-gamma1 enzyme inhibitors, counter-screen for PLC-beta3 inhibitor project, biochemical, fluorescence; shares compounds with PLC-gamma1 inh; 3.1% of 3,300 active; purified PLC-gamma1, fluorogenic substrate; inhibition, % at 12.3 µM; AID 743258, 2014
PLCb3 confirm = PLC-beta3 inhibitor confirmation, biochemical, fluorescence, purified enzyme. inhibition, % at 12.3 µM. shares compounds with PLC-gamma1 inh. fluorogenic substrate fluorescence. 1% of 3,300 active. AID 743261, 2014; in the data active = inhibition above about 11%
* marks the source's active call; other numbers are inactive results. Compounds with a hit are over-represented: about 3% of the library has one in this group of screens. Rule as the data show it, unless noted: active = inhibition above about 9.5%; inactive = the rest.

Cc1cccc(OC(C)C(=O)N(Cc2cccs2)C2CCS(=O)(=O)C2)c1C (configuration not stated) was read as PLC-gamma1 inh 13*, Tn6 DDE FP -5, DDE Tn7 FP inh 0, proKLK7 act 0, PLC-beta3 inh 3, CendR NRP1 mod -3, PLCgamma1 ctr -4 and PLCb3 confirm 2.
`CCOc1ccc(Nc2nc(-c3cccnc3)cs2)cc1` gave PLC-gamma1 inh 12*, Tn6 DDE FP 1, DDE Tn7 FP inh 3, proKLK7 act 0, PLC-beta3 inh 2, CendR NRP1 mod 9, PLCgamma1 ctr -5 and PLCb3 confirm 1.
For COC(=O)[C@H](Cc1ccccc1)N(Cc1cn(Cc2ccccc2)nn1)S(=O)(=O)c1ccccc1Br the results were PLC-gamma1 inh 6, Tn6 DDE FP 1, DDE Tn7 FP inh -7, proKLK7 act 0 and PLC-beta3 inh 5.
For C/C=C/C(=O)N1CCC(C(=O)NCC2COc3ccccc3O2)CC1 (configuration not stated) the results were PLC-gamma1 inh 3, Tn6 DDE FP 2, DDE Tn7 FP inh 0, proKLK7 act 0 and PLC-beta3 inh 4.
Screening Clc1cc(Br)ccc1OCCOCCN1CCOCC1 returned PLC-gamma1 inh 13*, Tn6 DDE FP 4, DDE Tn7 FP inh -2, proKLK7 act 0, PLC-beta3 inh 14*, CendR NRP1 mod -7, PLCgamma1 ctr -4 and PLCb3 confirm 0.
C=CC[C@H](CC(=O)N(CCO)Cc1ccccc1)C(=O)N[C@@H](COC(=O)[C@@H](CC=C)CC(=O)OC(C)(C)C)Cc1c[nH]c2ccccc12 was read as PLC-gamma1 inh 6, Tn6 DDE FP 3, DDE Tn7 FP inh -8, proKLK7 act 1, PLC-beta3 inh 12*, CendR NRP1 mod -10, PLCgamma1 ctr -10 and PLCb3 confirm -3.
O=C(Cn1nnc(-c2ccccc2F)n1)Nc1ccc(Cl)cc1 was read as PLC-gamma1 inh -1, Tn6 DDE FP -11, DDE Tn7 FP inh -2, proKLK7 act -1 and PLC-beta3 inh -2.
CC(COc1cccc(F)c1)CN1CCC(C(O)(c2ccccc2)c2ccccc2)CC1 (configuration not stated) was read as PLC-gamma1 inh 8, Tn6 DDE FP -7, DDE Tn7 FP inh -7, proKLK7 act 1 and PLC-beta3 inh 3.
Screening COc1ccc(/C=N/N2CCN(c3ccccc3OC)CC2)cc1OC returned PLC-gamma1 inh -1, Tn6 DDE FP -4, DDE Tn7 FP inh -4, proKLK7 act 0, PLC-beta3 inh -1 and CendR NRP1 mod 12.
O=S(=O)(c1cccc(-c2cn3cccnc3n2)c1)N1CCCCCC1 was read as PLC-gamma1 inh -302, Tn6 DDE FP -12, DDE Tn7 FP inh -3, proKLK7 act 5, PLC-beta3 inh -384 and CendR NRP1 mod -14.
`COc1cc(C(=O)N2CCCCC2c2cc(C(=O)NC(C)C)no2)cc(OC)c1C` (configuration not stated) gave PLC-gamma1 inh 13*, Tn6 DDE FP 5, DDE Tn7 FP inh -3, proKLK7 act 0, PLC-beta3 inh 4, CendR NRP1 mod 0, PLCgamma1 ctr -2 and PLCb3 confirm 0.
CCCCCc1ccc(NC(=O)O[C@@H]2CC[C@@]34CCCN3C(=O)CCC[C@H]4C2)cc1 was read as PLC-gamma1 inh 0, Tn6 DDE FP 1, DDE Tn7 FP inh 4 and PLC-beta3 inh -1.
Screening CCOc1ccc(N(CC(=O)NC2CCCC2)C(=O)CCCC(=O)Nc2ccccn2)cc1 returned PLC-gamma1 inh 5, Tn6 DDE FP 1, DDE Tn7 FP inh -1, proKLK7 act 1, PLC-beta3 inh 15*, CendR NRP1 mod -2, PLCgamma1 ctr 1 and PLCb3 confirm -6.
